From ChEMBL document CHEMBL5653605, “Reduced VEGF production, angiogenesis, and vascular regrowth contribute to the antitumor properties of dual mTORC1/mTORC2 inhibitors” (Cancer Res, 2011)
Activity calls are given as the source filed them.

Columns and labels:
[1] = target: Phosphatidylinositol 4,5-bisphosphate 3-kinase catalytic subunit beta isoform (Homo sapiens, UniProt P42338); assay: Inhibition of PI3Kbeta (unknown origin) in presence of ATP by HTRF assay
Method in brief: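 PI3K activity by HTRF assay at […] ATP.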

[2] = test system: Pancreatic islet cell carcinoma; assay: Antivascular activity in pancreatic islet cell carcinoma in RIP-Tag2 mouse assessed as suppression of tumor regrowth by measuring reduction in vessel density at 75 mg/kg, po bid administered via gavage pretreated with OSI-930 for 7 days at 200 mg/kg, po followed by compound administration and measured after 1 day; assay type: functional, organism-based
[3] = target: DNA-dependent protein kinase catalytic subunit (Homo sapiens, UniProt P78527); assay: Inhibition of DNA-PK activity (unknown origin) presence of ATP
[4] = target: Dual specificity mitogen-activated protein kinase kinase 2 (Homo sapiens) (UniProt P36507); assay: Inhibition of MEK2 (unknown origin)
[5] = test system: Pancreatic islet cell carcinoma; assay: Antivascular activity against pancreatic islet cell carcinoma in RIP-Tag2 mouse assessed as reduction in vascular sprouts at 75 mg/kg, po bid administered via gavage and measured after 7 days by immunohistochemical staining based fluorescence microscopic analysis relative to control; assay type: functional; set-up: scale not given: the % may be the effect or the level left; conditions: time 7 day
Method in brief: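 For 7 days, RIP-Tag2 mice, 9–10 weeks old, received 75 mg/kg gavage BID, 200 mg/kg gavage QD, or 20 mg/kg ip QD. Perfusion-fixed tumors cut at 60–80 µm and stained for CD31 and type IV collagen basement membrane. Vessel area density from fluorescence images with threshold 30–50; sprouts and empty basement membrane sleeves examined by confocal microscopy. 3–8 mice/group; ANOVA, Fisher PLSD.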

Chain of Phosphatidylinositol 4,5-bisphosphate 3-kinase catalytic subunit beta isoform (P42338 whole entry, canonical isoform): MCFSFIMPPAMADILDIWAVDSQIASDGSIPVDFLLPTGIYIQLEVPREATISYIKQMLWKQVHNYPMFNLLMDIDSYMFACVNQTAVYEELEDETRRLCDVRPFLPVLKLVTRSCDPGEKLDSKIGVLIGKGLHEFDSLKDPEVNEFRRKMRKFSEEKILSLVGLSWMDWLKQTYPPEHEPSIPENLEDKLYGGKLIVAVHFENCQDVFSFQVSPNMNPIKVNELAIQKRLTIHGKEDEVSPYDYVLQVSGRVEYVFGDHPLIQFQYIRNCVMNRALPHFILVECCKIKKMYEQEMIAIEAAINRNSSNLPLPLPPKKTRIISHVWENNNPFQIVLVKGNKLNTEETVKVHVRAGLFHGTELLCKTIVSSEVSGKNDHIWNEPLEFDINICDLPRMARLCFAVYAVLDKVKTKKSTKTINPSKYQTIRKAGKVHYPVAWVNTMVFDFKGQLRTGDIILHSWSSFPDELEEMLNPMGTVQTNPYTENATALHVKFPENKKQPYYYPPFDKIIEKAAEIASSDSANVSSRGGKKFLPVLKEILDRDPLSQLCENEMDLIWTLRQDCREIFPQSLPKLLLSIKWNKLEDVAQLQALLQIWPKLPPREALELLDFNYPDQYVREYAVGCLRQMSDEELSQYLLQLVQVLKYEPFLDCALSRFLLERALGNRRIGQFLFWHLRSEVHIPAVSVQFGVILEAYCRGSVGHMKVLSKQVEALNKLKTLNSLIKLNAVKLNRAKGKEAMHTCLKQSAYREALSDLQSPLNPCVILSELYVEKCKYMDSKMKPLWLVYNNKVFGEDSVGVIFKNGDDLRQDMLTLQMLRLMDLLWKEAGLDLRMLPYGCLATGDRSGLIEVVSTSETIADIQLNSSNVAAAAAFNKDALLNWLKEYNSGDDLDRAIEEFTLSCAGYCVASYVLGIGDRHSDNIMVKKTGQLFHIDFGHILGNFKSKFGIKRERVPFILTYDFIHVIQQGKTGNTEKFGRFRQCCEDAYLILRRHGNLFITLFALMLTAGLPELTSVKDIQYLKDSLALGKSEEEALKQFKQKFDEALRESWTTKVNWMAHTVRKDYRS
Chain of Dual specificity mitogen-activated protein kinase kinase 2 (Homo sapiens) (P36507 whole entry): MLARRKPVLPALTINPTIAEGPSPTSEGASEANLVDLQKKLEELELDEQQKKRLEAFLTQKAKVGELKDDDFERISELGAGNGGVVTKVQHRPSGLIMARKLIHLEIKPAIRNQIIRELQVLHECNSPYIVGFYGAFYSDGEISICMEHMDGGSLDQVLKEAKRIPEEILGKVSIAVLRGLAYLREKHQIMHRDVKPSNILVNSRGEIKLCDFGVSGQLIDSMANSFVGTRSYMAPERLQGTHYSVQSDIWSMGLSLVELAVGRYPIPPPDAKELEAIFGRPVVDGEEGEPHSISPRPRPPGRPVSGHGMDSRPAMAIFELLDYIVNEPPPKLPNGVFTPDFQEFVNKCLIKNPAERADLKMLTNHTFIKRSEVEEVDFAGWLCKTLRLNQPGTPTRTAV

SMILES: Nc1nccn2c1c(-c1cc3cccc(Cl)c3[nH]1)nc2[C@H]1CC[C@H](C(=O)O)CC1
- IC50 [1]: 9.3 µM
- Activity [2]: inactive
- IC50 [3]: 3.2 µM
- inhibition [4]: Active
- Activity [5]: 54%
